19 molecules from ChEMBL document CHEMBL2417392, “Synthesis and broad spectrum antiviral evaluation of bis(POM) prodrugs of novel acyclic nucleosides” (Eur J Med Chem, 2013) can be followed below.

One series concerns Human betaherpesvirus 5. Description: Antiviral activity against human Cytomegalovirus AD169 infected in HEL cells assessed as inhibition of virus-induced cytopathicity after. Format: functional, organism-based. Conditions: Human betaherpesvirus 5, AD169, HEL.
For another series, the system named is HEL. Description: Cytotoxicity against human HEL cells after 3 days by Coulter counting method. Conditions: 72 h. The series is classed as cell-based.
Another series relates to PBMC. Description: Cytotoxicity against human PBMC cells. The series is classed as cell-based.
Another series has as its system Hepatitis C virus. Description: Antiviral activity against HCV infected in Huh7 cells assessed as inhibition of viral RNA replication after 5 days by RT-PCR Assay. The series is classed as functional, Hepacivirus hominis, Huh-7. A digest of the protocol: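 Huh 7 Clone B cells carrying subgenomic HCV replicon RNA, seeded 3000 cells/well, compound added at 10 μM in triplicate right after seeding; 5 days at 37 °C, 5% CO2. Total RNA extracted; replicon RNA and rRNA internal control amplified by one-step multiplex real-time RT-PCR. Activity as ΔCt versus no-drug control (ΔCt 3.3 = 1-log reduction); ΔCt converted to fraction of starting material for % inhibition.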

The test system of another series is CCRF-CEM. Description: Cytotoxicity against human CEM cells. Format: cell-based.
A further series concerns Vero. Description: Cytotoxicity against african green monkey Vero cells. Format: cell-based. Conditions: chlorocebus sabaeus.
Series [1] relates to Human immunodeficiency virus. Description: Antiviral activity against HIV infected in human CEM cells assessed as inhibition of HIV-induced CEM giant cell formation after 4 days by microscopy. Conditions: Human immunodeficiency virus 1, CCRF-CEM, 96 h.

SMILES strings stand for the structures.

With `CC(C)(C)C(=O)OCOP(=O)(C/C=C/Cn1cc(CO)nn1)OCOC(=O)C(C)(C)C`, the results for the 50% effective concentration (EC50) (in the series on Human betaherpesvirus 5; in series [1]) were 9.9 µM and > 100 µM, respectively. The half-maximal cytotoxic concentration (CC50) in the series with HEL was 100 µM; in the series on PBMC, 73.2 µM; with CCRF-CEM, 57.4 µM; in the series with Vero it was 87.1 µM. The “inhibition (INH)” value with Hepatitis C virus worked out at 78.1%. Further, the EC90 in series [1] is > 100 µM.

For the molecule `CC(C)(C)C(=O)OCOP(=O)(C/C=C/Cn1cc(F)c(N)nc1=O)OCOC(=O)C(C)(C)C`, in the series with Hepatitis C virus, the “inhibition (INH)” value turned out to be 73.6%.

Turning to `CC(C)(C)C(=O)OCOP(=O)(C/C=C/Cn1ccc(N)nc1=O)OCOC(=O)C(C)(C)C`, the 50% cytotoxic concentration (CC50) with PBMC, in the series on CCRF-CEM and in the series on Vero was > 100 µM throughout. Moreover, in the series with Hepatitis C virus, the “inhibition (INH)” value is listed as 80.4%. Further, the EC50 in series [1] is 70.4 µM. Moreover, the EC90 in series [1] is > 100 µM.

In the case of `CC(C)(C)C(=O)OCOP(=O)(C/C=C/Cn1cc(-c2ccc(OC(F)(F)F)cc2)nn1)OCOC(=O)C(C)(C)C`, the CC50 with PBMC stood at 19.6 µM; in the series on CCRF-CEM, 37.6 µM; in the series with Vero it was 12.7 µM. Moreover, the “inhibition (INH)” value with Hepatitis C virus amounted to 60.6%. Further, the 50% effective concentration (EC50) in series [1] was 55.2 µM. Further, the concentration for an effect of 90% (EC90) in series [1] is > 100 µM.

On to `CC(C)(C)C(=O)OCOP(=O)(C/C=C/Cn1cc(-c2ccc(F)cc2)nn1)OCOC(=O)C(C)(C)C`, for which the CC50 stood at 61.9 µM with PBMC, 31.6 µM with CCRF-CEM and 47 µM in the series with Vero. Besides, the “inhibition (INH)” value in the series on Hepatitis C virus came out at 84.3%. Besides, in series [1], the EC50 was > 100 µM. Moreover, the concentration for an effect of 90% (EC90) in series [1] is > 100 µM.

With `COc1cc(OC)cc(-c2cn(C/C=C/CP(=O)(OCOC(=O)C(C)(C)C)OCOC(=O)C(C)(C)C)nn2)c1`, the CC50 was > 100 µM in the series on PBMC, 68.2 µM in the series with CCRF-CEM and 86.8 µM with Vero. Further, in the series on Hepatitis C virus, the “inhibition (INH)” value was 20.8%. Further, the 50% effective concentration (EC50) in series [1] was > 100 µM. Besides, in series [1], the EC90 is > 100 µM.

For `CC(C)(C)C(=O)OCOP(=O)(C/C=C/Cn1cc(C(=O)O)nn1)OCOC(=O)C(C)(C)C`, the CC50 in the series on PBMC, in the series with CCRF-CEM and with Vero was > 100 µM each time. For the same molecule, the “inhibition (INH)” value in the series with Hepatitis C virus worked out at 53.8%. Further, the half-maximal effective concentration (EC50) in series [1] is > 100 µM. For the same molecule, in series [1], the 90% effect concentration (EC90) is > 100 µM.

For the molecule `CCCc1ccc(-c2cn(C/C=C/CP(=O)(OCOC(=O)C(C)(C)C)OCOC(=O)C(C)(C)C)nn2)cc1`, the half-maximal cytotoxic concentration (CC50) in the series on PBMC was 35.9 µM; in the series on CCRF-CEM it was 55.3 µM; in the series on Vero, 41 µM. For the same molecule, the “inhibition (INH)” value in the series on Hepatitis C virus came to 95.6%. In series [1], the EC50 worked out at 31.6 µM. For the same molecule, the 90% effect concentration (EC90) in series [1] is > 100 µM.

Turning to `Nc1ccn(C[C@@H](CO)OCP(=O)(O)O)c(=O)n1` [CIDOFOVIR], in the series on HEL, the 50% cytotoxic concentration (CC50) was > 350 µM.

With `CC(C)(C)C(=O)OCOP(=O)(C/C=C/Cn1ccnc(C(N)=O)c1=O)OCOC(=O)C(C)(C)C`, the CC50 in the series on PBMC, in the series on CCRF-CEM and in the series with Vero was > 100 µM each time. Moreover, in the series on Hepatitis C virus, the “inhibition (INH)” value was 60%. Moreover, in series [1], the EC50 was > 100 µM. Further, the EC90 in series [1] is > 100 µM.

On to `CCCCCCCCc1cn(C/C=C/CP(=O)(OCOC(=O)C(C)(C)C)OCOC(=O)C(C)(C)C)nn1`, for which the values for the CC50 in the series with PBMC, in the series with CCRF-CEM and in the series with Vero were 19.8 µM, 16.8 µM and 10.3 µM, respectively. Further, the “inhibition (INH)” value with Hepatitis C virus turned out to be 88.7%. Besides, the EC50 in series [1] is > 100 µM. In series [1], the EC90 is > 100 µM.

Turning to `Nc1nc(O)c2ncn(COC(CO)CO)c2n1` [GANCICLOVIR], the CC50 with HEL is > 350 µM.

`COC(=O)c1nccn(C/C=C/CP(=O)(OCOC(=O)C(C)(C)C)OCOC(=O)C(C)(C)C)c1=O`: the CC50 with PBMC, with CCRF-CEM and in the series on Vero was > 100 µM throughout. In addition, the “inhibition (INH)” value with Hepatitis C virus worked out at 76.9%. The EC50 in series [1] was > 100 µM. Further, in series [1], the EC90 is > 100 µM.

For the molecule `CCCCCCc1ccc(-c2cn(C/C=C/CP(=O)(OCOC(=O)C(C)(C)C)OCOC(=O)C(C)(C)C)nn2)cc1`, the half-maximal cytotoxic concentration (CC50) in the series on PBMC worked out at 5.9 µM; in the series with CCRF-CEM, 16.1 µM; in the series on Vero it was 10.4 µM. In the series on Hepatitis C virus, the “inhibition (INH)” value was found to be 95%. In series [1], the EC50 came out at 43.9 µM. The EC90 in series [1] is > 100 µM.

`CC(C)(C)C(=O)OCOP(=O)(C/C=C/Cn1cc(-c2cccs2)nn1)OCOC(=O)C(C)(C)C`: the cytotoxic concentration (CC50) was 32.9 µM in the series on PBMC, 31.6 µM in the series on CCRF-CEM and 17.1 µM with Vero. For the same molecule, in the series with Hepatitis C virus, the “inhibition (INH)” value is 0.2%. The concentration giving a half-maximal response (EC50) in series [1] is 62.3 µM. Further, the EC90 in series [1] is > 100 µM.

For `CC(C)(C)C(=O)OCOP(=O)(C/C=C/Cn1cc(-c2ccccc2)nn1)OCOC(=O)C(C)(C)C`, the CC50 with PBMC is 16 µM; in the series with CCRF-CEM, 31.6 µM; in the series with Vero it was 15.6 µM. In addition, in the series on Hepatitis C virus, the “inhibition (INH)” value is listed as 83.1%. Also, the EC50 in series [1] is 35.8 µM. Besides, the concentration for an effect of 90% (EC90) in series [1] was > 100 µM.

`CC(C)(C)C(=O)OCOP(=O)(C/C=C/Cn1ccnn1)OCOC(=O)C(C)(C)C`: the CC50 in the series on PBMC turned out to be 93.1 µM; in the series on CCRF-CEM, 81.8 µM; with Vero it was 87.9 µM. In addition, the “inhibition (INH)” value with Hepatitis C virus worked out at 85.9%. In addition, the concentration for a half-maximal effect (EC50) in series [1] is > 100 µM. The 90% effect concentration (EC90) in series [1] was > 100 µM.

For `CC(C)(C)C(=O)OCOP(=O)(C/C=C/Cn1cc(C(N)=O)nn1)OCOC(=O)C(C)(C)C`, the 50% cytotoxic concentration (CC50) came out at 62.4 µM in the series on PBMC, 52.9 µM in the series with CCRF-CEM and 80.6 µM in the series on Vero. Moreover, the “inhibition (INH)” value in the series on Hepatitis C virus is given as 86.5%. The EC50 in series [1] is 70.5 µM. Moreover, the EC90 in series [1] is > 100 µM.

`CC(C)(C)C(=O)OCOP(=O)(C/C=C/Cn1cnc(C(N)=O)n1)OCOC(=O)C(C)(C)C`: the cytotoxic concentration (CC50) with PBMC was 58.3 µM; in the series with CCRF-CEM, 41.8 µM; in the series on Vero, 86.8 µM. Also, the “inhibition (INH)” value with Hepatitis C virus is 73.9%. Moreover, the EC50 in series [1] was > 100 µM. Besides, the 90% effect concentration (EC90) in series [1] was > 100 µM.
